Reference: ChEMBL document CHEMBL1154770, “Betulinic acid derivatives as human immunodeficiency virus type 2 (HIV-2) inhibitors” (J Med Chem, 2009)
The source made the active and inactive calls. The calls are words filed in the database; no cut-off is given here.

Experiments:
[1] = system: Human immunodeficiency virus 1; assay: Antiviral activity against HIV1 NL4-3 infected in human TZM-b1 cells assessed as reduction in luciferase activity after 2 days by luciferase reporter gene assay; assay type: functional, cell-based; settings: Human immunodeficiency virus 1, NL4-3, TZM-b1, 48 h
How it was run: (§1)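 Single-round infection of TZM-bl cells with 200 TCID50 of virus in the presence of graded compound concentrations. After 2 days, the medium was removed and Bright Glo reagent was added to read luciferase luminescence (RLU). IC50 is the concentration giving 50% reduction of luciferase activity relative to virus control wells.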

[2] = Antiviral activity against HIV2 KR X3 infected in human TZM-b1 cells assessed as reduction in luciferase activity after 2 days by luciferase reporter gene assay; assay type: functional, cell-based, Human immunodeficiency virus type 2 (isolate KR); settings: Human immunodeficiency virus 2, X3, TZM-b1, 48 h; how it was run: as §1
[3] = Cytotoxicity against human TZM-b1 cells after 2 days; assay type: cell-based; settings: read-out: TC50
[4] = Selectivity index, ratio of TC50 for human TZM-b1 cells to IC50 for HIV2 KR X3 infected in human TZM-b1 cells; assay type: toxicity, cell-based; settings: TZM-b1 cells infected with HIV2 KR X3, read-out: Selectivity Index
How it was run: (§2)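 TC50 from 2-day CytoTox-Glo viability assay of compound-treated TZM-bl cells, divided by IC50 from single-round TZM-bl infection (200 TCID50 HIV-1 NL4-3 or HIV-2 KR.X3, 2-day luciferase read, 50% RLU reduction versus virus control).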

[5] = Selectivity index, ratio of TC50 for human TZM-b1 cells to IC50 for HIV1 NL4-3 infected in human TZM-b1 cells; assay type: toxicity, cell-based; settings: TZM-b1 cells infected with HIV1 NL4-3, read-out: Selectivity Index; how it was run: as §2
[6] = system: HIV-1 NL4-3 (human immunodeficiency virus 1); assay: Antiviral activity against HIV1 NL4-3 infected in human TZM-b1 cells after 2 days by luciferase reporter gene assay; settings: Human immunodeficiency virus 1, NL4-3, TZM-b1, 48 h
[7] = Ratio of IC50 for HIV2 KR X3 infected in human TZM-b1 cells to IC50 for HIV1 NL4-3 infected in human TZM-b1 cells; assay type: functional
How it was run: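 IC50s from single-round TZM-bl infection with 200 TCID50 HIV-1 NL4-3 or HIV-2 KR.X3, graded compound concentrations, 2-day luciferase (Bright Glo) read-out; IC50 = 50% RLU reduction versus virus control; ratio of HIV-2 to HIV-1 IC50.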

TZM-b1 [8] = assay: Antiviral activity against HIV2 KR X3 infected in human TZM-b1 cells after 2 days by luciferase reporter gene assay; assay type: functional, cell-based; settings: Human immunodeficiency virus type 2 (isolate KR); how it was run: as §1
TZM-b1 [9] = assay: Antiviral activity against HIV2 KR X3 harboring V3 loop of HIV1 YU-2 infected in human TZM-b1 cells after 2 days by luciferase reporter gene assay; assay type: functional, cell-based; settings: Human immunodeficiency virus type 2 (isolate KR); how it was run: as §1
TZM-b1 [10] = assay: Inhibition of HIV1 YU-2 gp120 V3 loop assessed as inhibition of HIV2 KR X3 replication in human TZM-b1 cells; assay type: cell-based; settings: Human immunodeficiency virus type 1 (isolate YU2)
How it was run: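 Single-round infection of TZM-bl cells with 200 TCID50 of HIV-2 KR.X3 chimera carrying the HIV-1 YU2 V3 loop (KR.X3-YU2/V3), in presence of graded compound concentrations. After 2 days medium removed, Bright Glo added, luciferase luminescence read; IC50 = concentration halving RLU versus virus-control wells.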

C=C(C)[C@@H]1CC[C@]2(C(=O)NCCCCC(=O)O)CC[C@]3(C)[C@H](CC[C@@H]4[C@@]5(C)CC[C@H](O)C(C)(C)[C@@H]5CC[C@]43C)[C@@H]12
IC50 [1]: 32800 nM | IC50 [2]: 170 nM | CC50 at 48 h [3]: > 72000 nM

C=C(C)[C@@H]1CC[C@]2(C(=O)NCCCCCCC(=O)O)CC[C@]3(C)[C@H](CC[C@@H]4[C@@]5(C)CC[C@H](O)C(C)(C)[C@@H]5CC[C@]43C)[C@@H]12
IC50 [1]: 11100 nM | IC50 [2]: 4500 nM | CC50 at 48 h [3]: 36200 nM

C=C(C)[C@@H]1CC[C@]2(C(=O)NCCCCCCCC(=O)O)CC[C@]3(C)[C@H](CC[C@@H]4[C@@]5(C)CC[C@H](O)C(C)(C)[C@@H]5CC[C@]43C)[C@@H]12
IC50 [1]: 840 nM | CC50 at 48 h [3]: 34200 nM | selectivity ratio [4]: < 2

C=C(C)[C@@H]1CC[C@]2(C(=O)O)CC[C@]3(C)[C@H](CC[C@@H]4[C@@]5(C)CC[C@H](OC(=O)CC(C)(C)C(=O)O)C(C)(C)[C@@H]5CC[C@]43C)[C@@H]12 [BEVIRIMAT]
IC50 [1]: 130 nM | CC50 at 48 h [3]: > 30000 nM | selectivity ratio [4]: < 2

C=C(C)[C@@H]1CC[C@]2(C(=O)NCCCCCNC(C)=O)CC[C@]3(C)[C@H](CC[C@@H]4[C@@]5(C)CC[C@H](O)C(C)(C)[C@@H]5CC[C@]43C)[C@@H]12
CC50 at 48 h [3]: 13900 nM | selectivity ratio [4]: < 2 | selectivity ratio [5]: < 2

C=C(C)[C@@H]1CC[C@]2(C(=O)NCCCCCCCCNC(C)=O)CC[C@]3(C)[C@H](CC[C@@H]4[C@@]5(C)CC[C@H](O)C(C)(C)[C@@H]5CC[C@]43C)[C@@H]12
IC50 [1]: 140 nM | CC50 at 48 h [3]: > 64000 nM | selectivity ratio [4]: < 2

C=C(C)[C@@H]1CC[C@]2(C(=O)NCCCCCCCNC(C)=O)CC[C@]3(C)[C@H](CC[C@@H]4[C@@]5(C)CC[C@H](O)C(C)(C)[C@@H]5CC[C@]43C)[C@@H]12
IC50 [1]: 38 nM | CC50 at 48 h [3]: > 66000 nM | selectivity ratio [4]: < 2 | IC50 [6]: 38 nM

C=C(C)[C@@H]1CC[C@]2(C(=O)NCCCCCC(=O)O)CC[C@]3(C)[C@H](CC[C@@H]4[C@@]5(C)CC[C@H](O)C(C)(C)[C@@H]5CC[C@]43C)[C@@H]12
IC50 [1]: 2000 nM | IC50 [2]: 150 nM | CC50 at 48 h [3]: > 70000 nM

C=C(C)[C@@H]1CC[C@]2(C(=O)NCCCCC(=O)NCC(=O)O)CC[C@]3(C)[C@H](CC[C@@H]4[C@@]5(C)CC[C@H](O)C(C)(C)[C@@H]5CC[C@]43C)[C@@H]12
IC50 [2]: 2600 nM | CC50 at 48 h [3]: > 65000 nM | selectivity ratio [5]: < 2

C=C(C)[C@@H]1CC[C@]2(C(=O)NCCCCCC(=O)N3CCC[C@H]3C(=O)O)CC[C@]3(C)[C@H](CC[C@@H]4[C@@]5(C)CC[C@H](O)C(C)(C)[C@@H]5CC[C@]43C)[C@@H]12
IC50 [1]: 51400 nM | IC50 [2]: 630 nM | CC50 at 48 h [3]: > 60000 nM

Cc1cn([C@H]2C[C@H](N=[N+]=[N-])[C@@H](CO)O2)c(=O)[nH]c1=O [ZIDOVUDINE]
IC50 [2]: 69 nM

C=C(C)[C@@H]1CC[C@]2(C(=O)NCCCC(=O)O)CC[C@]3(C)[C@H](CC[C@@H]4[C@@]5(C)CC[C@H](O)C(C)(C)[C@@H]5CC[C@]43C)[C@@H]12
IC50 [2]: 2800 nM | CC50 at 48 h [3]: 31200 nM | selectivity ratio [5]: < 2

C=C(C)[C@@H]1CC[C@]2(C(=O)NCCCCCC(=O)N[C@@H](C)C(=O)O)CC[C@]3(C)[C@H](CC[C@@H]4[C@@]5(C)CC[C@H](O)C(C)(C)[C@@H]5CC[C@]43C)[C@@H]12
IC50 [1]: 48900 nM | IC50 [2]: 370 nM | CC50 at 48 h [3]: > 63000 nM

C=C(C)[C@@H]1CC[C@]2(C(=O)NCCCCCCC(=O)NCC(=O)O)CC[C@]3(C)[C@H](CC[C@@H]4[C@@]5(C)CC[C@H](O)C(C)(C)[C@@H]5CC[C@]43C)[C@@H]12
IC50 [1]: 4100 nM | IC50 [2]: 420 nM | CC50 at 48 h [3]: > 63000 nM

C=C(C)[C@@H]1CC[C@]2(C(=O)NCCCCCCNC(C)=O)CC[C@]3(C)[C@H](CC[C@@H]4[C@@]5(C)CC[C@H](O)C(C)(C)[C@@H]5CC[C@]43C)[C@@H]12
IC50 [1]: 27 nM | CC50 at 48 h [3]: 48100 nM | selectivity ratio [4]: < 2 | IC50 [6]: 27 nM

C=C(C)[C@@H]1CC[C@]2(C(=O)NCCCCCCCC(=O)NC(CC(C)C)[C@H](O)CC(=O)O)CC[C@]3(C)[C@H](CC[C@@H]4[C@@]5(C)CC[C@H](O)C(C)(C)[C@@H]5CC[C@]43C)[C@@H]12 (single isomer, unassigned)
IC50 [1]: 42 nM | IC50 [2]: 2900 nM | CC50 at 48 h [3]: 33200 nM | Ratio IC50 [7]: 70

C=C(C)[C@@H]1CC[C@]2(C(=O)NCCCCCC(=O)NCC(=O)O)CC[C@]3(C)[C@H](CC[C@@H]4[C@@]5(C)CC[C@H](O)C(C)(C)[C@@H]5CC[C@]43C)[C@@H]12
IC50 [1]: 34700 nM | IC50 [2]: 350 nM | CC50 at 48 h [3]: > 64000 nM | Activity (TZM-b1 [8]): Dose-dependent effect | Activity (TZM-b1 [9]): Dose-dependent effect | Activity (TZM-b1 [10]): Active | IC50 [6]: 350 nM

C=C(C)[C@@H]1CC[C@]2(C(=O)NCCCCCCCC(=O)NCC(=O)O)CC[C@]3(C)[C@H](CC[C@@H]4[C@@]5(C)CC[C@H](O)C(C)(C)[C@@H]5CC[C@]43C)[C@@H]12
IC50 [1]: 120 nM | IC50 [2]: 640 nM | CC50 at 48 h [3]: 15800 nM

C=C(C)[C@@H]1CC[C@]2(C(=O)NCCCC(=O)NCC(=O)O)CC[C@]3(C)[C@H](CC[C@@H]4[C@@]5(C)CC[C@H](O)C(C)(C)[C@@H]5CC[C@]43C)[C@@H]12
IC50 [2]: 3700 nM | CC50 at 48 h [3]: > 67000 nM | selectivity ratio [5]: < 2

C=C(C)[C@@H]1CC[C@]2(C(=O)NCCCCCC(=O)N[C@@H](Cc3ccc(O)cc3)C(=O)O)CC[C@]3(C)[C@H](CC[C@@H]4[C@@]5(C)CC[C@H](O)C(C)(C)[C@@H]5CC[C@]43C)[C@@H]12
IC50 [2]: 230 nM | CC50 at 48 h [3]: 54600 nM | selectivity ratio [5]: < 2

C=C(C)[C@@H]1CC[C@]2(C(=O)O)CC[C@]3(C)[C@H](CC[C@@H]4[C@@]5(C)CC[C@H](O)C(C)(C)[C@@H]5CC[C@]43C)[C@@H]12 [BETULINIC ACID]
CC50 at 48 h [3]: > 80000 nM | selectivity ratio [4]: < 2 | selectivity ratio [5]: < 2

C=C(C)[C@@H]1CC[C@]2(C(=O)NCCCCCCNC(=O)CC(=O)O)CC[C@]3(C)[C@H](CC[C@@H]4[C@@]5(C)CC[C@H](O)C(C)(C)[C@@H]5CC[C@]43C)[C@@H]12
IC50 [1]: 440 nM | CC50 at 48 h [3]: 34600 nM | selectivity ratio [4]: < 2

C=C(C)[C@@H]1CC[C@]2(C(=O)NCCCCCC(=O)NCC(=O)NCC(=O)O)CC[C@]3(C)[C@H](CC[C@@H]4[C@@]5(C)CC[C@H](O)C(C)(C)[C@@H]5CC[C@]43C)[C@@H]12
IC50 [1]: > 58000 nM | IC50 [2]: 1700 nM | CC50 at 48 h [3]: > 58000 nM
